Reference: publication PMC4266334 (Journal of Medicinal Chemistry, 2014)

Assays:
prostate DU-145 = assay: MTT toxicity assay, DU-145; format: cell-based, human; conditions: read-out: IC50 DU-145, 24 h incubation, mean ± SD (n = 4)
Method in brief: (§1)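 Cells were seeded at 5 × 10^4/well for Jurkat or 10^4/well for adherent lines, which attached 24 h. Test compound was added at several concentrations in triplicate for 24 h at 37 °C, 5% CO2, and read by modified MTT reduction.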

[1] = tested on: triple negative breast MDA-MB-231; assay: MTT toxicity assay, MDA-MB-231; format: cell-based, human; conditions: read-out: IC50 MDA-MB-231, 24 h incubation, mean ± SD (n = 4)
leukemia Jurkat-T = assay: MTT toxicity assay, Jurkat; format: cell-based, human; conditions: read-out: IC50 Jurkat, 24 h incubation, mean ± SD (n = 4)
Method in brief: as §1

[2] = tested on: human renal proximal tubular cells (RPTC); assay: XTT assay for RPTC cells; format: cell-based; conditions: read-out: IC50 RPTC; XTT assay 24 h
Method in brief: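 Primary human renal proximal tubular cells were grown in RenaLife medium (0.5% FBS, growth factors) at 37 °C, 5% CO2. They were seeded at 5 × 10^3/well and grown 24 h. Test compound from fresh aqueous stock was given at 0.1–200 μM final for 24 h. XTT absorbance was read at 450 nm and survival calculated against untreated cells. IC50 is mean ± SE of at least two experiments in triplicate.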

lung A549 = assay: MTT toxicity assay, A549; format: cell-based, human; conditions: read-out: IC50 A549, 24 h incubation, mean ± SD (n = 4)
Method in brief: (§2)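 Adherent cells (10^4/well) attached for 24 h, then test compound was added at several concentrations in triplicate for 24 h at 37 °C, 5% CO2. Proliferation was read by a modified MTT-reduction method.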

plasmid (pBR322) DNA = assay: Electrophoresis mobility shift assay; format: binding; conditions: 37 °C, 20 h, Tris/HCl buffer, up to drug/DNA ratio 2.0
Method in brief: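 pBR322 DNA (20 μg/mL) in 5 mM Tris/HCl, 50 mM NaClO4, pH 7.39 was incubated with test compound at 0.25–2.0 metal complex:DNA bp. Incubation was 37 °C, 20 h, in the dark, with free DNA and cisplatin-DNA controls. Samples ran on 1% agarose in TAE for 1.5 h at 80 V and were stained 30 min with GelRed.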

[3] = tested on: nontumorigenic human embryonic kidney cells HEK293T; assay: MTT toxicity assay, HEK-293T; format: cell-based; conditions: read-out: IC50 HEK-293T, 24 h incubation, mean ± SD (n = 4)
Method in brief: as §2

pancreas MiaPaca2 = assay: MTT toxicity assay, MiaPaca2; format: cell-based, human; conditions: read-out: IC50 MiaPaca2, 24 h incubation, mean ± SD (n = 4)
Method in brief: as §1

N.N.[Cl][Pt][Cl] [cisplatin]
IC50 (prostate DU-145): 112 ± 33 µM
IC50 [1]: 131 ± 18 µM
IC50 (leukemia Jurkat-T): 10.8 ± 1.2 µM
IC50 [2]: 46.4 ± 2.46 µM
IC50 (lung A549): 114 ± 9.1 µM
effect on electrophoretic mobility of plasmid pBR322 (plasmid (pBR322) DNA): both increase and decrease the mobility of the OC and the CCC forms
IC50 [3]: 69 ± 6.7 µM
IC50 (pancreas MiaPaca2): 76.5 ± 7.4 µM
